Only some compounds are listed: those with a hit (about 5.2% of all), similar ones and a draw of the others.
ALR inh – inhibitors of human sulfhydryl oxidase ALR | inhibition, % (concentration not given with the values) | P55789 | hit rate 3.8% among 290,000 | purified ALR, DTT oxidation, H2O2 HRP-luminol luminescence;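 active = mean replicate inhibition above about 79%, with every replicate also reaching it, limit read from the data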
Target sequence (P55789 whole entry, looked up): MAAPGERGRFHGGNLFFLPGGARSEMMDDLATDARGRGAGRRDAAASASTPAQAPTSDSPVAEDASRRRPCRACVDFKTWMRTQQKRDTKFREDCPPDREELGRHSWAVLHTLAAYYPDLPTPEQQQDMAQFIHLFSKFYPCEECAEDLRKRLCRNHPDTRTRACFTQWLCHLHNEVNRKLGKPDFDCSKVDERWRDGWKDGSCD
PfM18AAP inh – blocks P. falciparum M18 aspartyl aminopeptidase. AID 1822. recombinant PfM18AAP, H-Glu-NHMec fluorogenic cleavage. inhibition, % at 7.35 µM. hit rate 1.2% among 290,000;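 active = inhibition above the campaign mean inhibition over all tested compounds plus 3 SD, cut at about 28% in these data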;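 note: 0% = plate median of test compound wells and 100% = 2 mM ZnCl2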
NS3 helicase inh – inhibitors of Hepatitis C virus NS3 helicase; NS3 helicase DNA unwinding, Cy5 molecular beacon fluorescence; inhibition, % at 10.9 µM; hit rate 0.56% among 290,000; AID 1800;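 active = inhibition above the mean of all tested compounds plus 3 SD, set per campaign, cut at about 35% in these data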;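 note: 0% = DMSO wells and 100% = thioflavine S control wells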
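Assay system: hepatitis C virus NS3 helicase domain fragment enzyme. Also added: annealed dual-labelled DNA beacon duplex, ATP-started. Timing: 1 h reaction at 25 °C, ATP-initiated. Technique: Cy5 fluorescence at 0 and 60 min, beacon hairpin quenching. Evaluation: % inhibition of unwinding. Replication: one well per compound.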
EBNA-1 inh – blocks EBNA-1 binding to DNA. EBNA-1 DNA binding, fluorescence polarization. inhibition, % at 14.8 µM. hit rate 0.34% among 300,000. AID 1950; in the data active = inhibition above about 28%
HCV core dimer – HCV core protein dimerization inhibition; TR-FRET GST/Flag-core106 dimerization, 1536-well; inhibition, % at 5 µM; hit rate 0.33% among 300,000; AID 1899;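 active = inhibition above the mean of all tested compounds plus 3 SD, set per screening campaign, cut at about 45% in these data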
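Test system: GST/Flag-tagged HCV core106 proteins; Medium: KF-containing HEPES buffer, pH 7.45, DTT, CHAPS, BSA; Times: compound-protein-antibody incubation 4 h at 22.5 °C; Detection: TR-FRET 671 and 617 nm emission; Benchmarks: wells lacking GST-core106 and wells with excess unlabelled core106.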
ZTA counter – counter-screen for EBNA-1 inhibitors: inhibitors of Epstein-Barr virus ZTA | P03206 | inhibition, % at 11 µM | hit rate 0.15% among 320,000 | AID 2234 | ZTA-DNA binding, fluorescence polarization; in the data active = inhibition above about 33%
Target sequence (P03206 whole entry, looked up): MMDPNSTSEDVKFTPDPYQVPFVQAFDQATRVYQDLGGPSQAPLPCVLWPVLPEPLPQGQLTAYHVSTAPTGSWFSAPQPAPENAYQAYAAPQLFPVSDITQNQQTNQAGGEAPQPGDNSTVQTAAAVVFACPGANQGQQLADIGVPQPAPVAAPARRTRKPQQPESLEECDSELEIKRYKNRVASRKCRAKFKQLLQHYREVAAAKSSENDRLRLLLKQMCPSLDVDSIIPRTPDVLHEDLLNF
The depositor's hits bear a star; ? = inconclusive; nt = no result given.

SMILES | ALR inh | PfM18AAP inh | NS3 helicase inh | EBNA-1 inh | HCV core dimer | ZTA counter
O=C(NCc1ccccc1)c1ccc2nccnc2c1 | -4 | -2 | -6 | 0 | -1 | 0
c1cncc(-c2nc(-c3ccco3)cs2)c1 | ? | -4 | 6 | 4 | 7 | -2
Cc1ccc(C(=O)Nc2nc(-c3ccccn3)cs2)s1 | 87* | nt | nt | nt | nt | -6
O=C(COC(=O)c1ccc[nH]c1=O)NCC12CC3CC(CC(C3)C1)C2 | nt | nt | nt | nt | nt | 17
O=C(O)CCn1cc(/C=C2\NC(=S)N(c3ccccc3)C2=O)c(-c2ccc(Br)cc2)n1 | ? | 3 | -18 | 0 | -6 | -13
COc1ccc(C)cc1NC(=O)C(Sc1nnnn1C)c1ccccc1 (stereo not given) | 1 | 3 | 4 | -9 | 2 | 2
CCc1nc(SCC(=O)Nc2ccc(N(C)C)cc2)n[nH]1 | 98* | nt | nt | -3 | -6 | 15
COc1ccc(C=C2C(=O)c3ccccc3C2=O)cc1O | -4 | -6 | 4 | 6 | -3 | 20
O=C(NC(=S)Nc1cccc(S(=O)(=O)NC2=NCCC2)c1)c1cc(-c2ccco2)nc2ccccc12 | 3 | 14 | 29 | -2 | 32 | -6
CCn1nc(C)c(CNC(=O)Nc2ccccc2C(=O)OC)c1C | 96* | -12 | 18 | -13 | 5 | -3
CN(C)S(=O)(=O)c1cccc(NC(=O)c2cccc(S(=O)(=O)N3CCCCC3)c2)c1 | nt | nt | nt | -4 | 3 | 2
C/C=C/COC(=O)c1[nH]c2c(c1C)C(=O)CC(c1ccc(N(C)C)cc1)C2 (stereo not given) | -8 | 2 | -1 | 3 | 6 | -1
Nc1n[nH]c(N)c1N=Nc1ccccc1F | 18 | 2 | 1 | -2 | -12 | -1
N=c1c(C(=O)NCc2ccco2)cc2c(=O)n3ccccc3nc2n1CCc1ccccc1 | -3 | 5 | -5 | 3 | 52* | -14
Cc1ccc(NC(=O)CNC(C)c2ccccc2)cc1 (stereo not given) | -2 | -5 | -8 | 5 | -1 | 2
O=C(Nc1ncc2c(n1)CC(c1ccco1)CC2=O)c1ccccc1 (stereo not given) | 8 | 0 | 1 | -20 | -3 | -14
COc1ccc(C(=O)NC(=S)NNC(=O)c2ccc(O)cc2)cc1[N+](=O)[O-] | 97* | 18 | 8 | -1 | -14 | -13
O=C1NN(c2ccccc2)C(=O)/C1=C/c1ccc(-c2ccc(C(=O)O)cc2)o1 | 99* | 16 | 0 | 0 | -7 | 4
CN(Cc1nc2ccccc2n1C)c1ccccc1 | 99* | -13 | 1 | 2 | -7 | 4
COc1ccc(/C=N/NC(=O)c2nc(-c3ccccc3)cc(-c3ccccc3)n2)cc1OC | -6 | -1 | 0 | 2 | 9 | -5
Cc1ccc(S(=O)(=O)Nc2ccc(Br)cc2C(NCC(=O)O)c2ccccc2)cc1 (stereo not given) | 5 | -10 | -6 | 13 | 11 | 14
CCCOC(=O)c1ccc(Oc2c(-c3ccc(O)cc3O)n[nH]c2C)cc1 | 48 | 6 | -4 | -21 | 1 | -7
CCN1CCN(C(=O)CSCc2nc(-c3ccc(OC)c(OC)c3)oc2C)CC1 | 99* | -4 | 3 | 10 | -6 | 22
CCN(CC)c1ccc(NC(=O)OC)cc1 | 91* | -9 | 4 | 1 | -12 | -5
C=CCOc1ccc(/C=C2/C(=O)ON=C2C)cc1OC | nt | 30* | 30 | -12 | -2 | -12
SMILES | ALR inh | PfM18AAP inh | NS3 helicase inh | EBNA-1 inh | HCV core dimer | ZTA counter
O=C(NCc1ccncc1)C1=NN(c2ccccc2)C(=O)CC1 | 94* | 4 | 4 | -15 | -2 | -5
Cc1cccc2nc(CSCc3ccco3)cn12 | 98* | -5 | 8 | -1 | 4 | 1
Cc1ccc(Sc2ccc(NC(=O)CCN3C(=O)NC4(CCCC4)C3=O)cc2)c(C)c1 | 0 | nt | nt | nt | nt | 12
COc1ccc(C)cc1S(=O)(=O)N1CCCC(C(=O)N2CCOCC2)C1 (stereo not given) | -2 | -9 | 0 | -7 | 1 | 2
CCOC(=O)C1CCN(c2c(N3CCN(Cc4ccccc4)CC3)c(=O)c2=O)CC1 | 0 | 0 | -1 | -5 | -1 | 9
COc1ccccc1OC(=O)CCN1c2ccccc2Sc2ccccc21 | 88* | -9 | -8 | 8 | -1 | -1
C(=N\Nc1ccccn1)/c1ccc(N2CCOCC2)cc1 | 99* | 1 | 2 | 12 | -8 | -12
CCCCN(CCCNC(=O)C1CCN(S(=O)(=O)N2CCOCC2)CC1)c1ccccc1 | 99* | -8 | 0 | -13 | -4 | -3
O=C(CCc1ccccc1)c1c(O)cc(O)cc1O | 17 | nt | nt | -4 | -1 | 3
COc1cc(/C=N/NC(=O)c2cc(C)oc2C)ccc1O | 99* | 10 | -4 | 1 | -4 | 3
Cc1nc(NC(=O)CSc2nc(N)cc(N)n2)sc1C | 94* | -1 | 3 | -10 | -1 | 6
Cc1ccc(NC(=O)COCC(=O)Nc2ccc(F)cc2)cc1 | -3 | -8 | 7 | 8 | 2 | 17
Cc1ccc(-c2nc(CS(=O)CC(=O)NCCCN3CCN(Cc4ccccc4)CC3)c(C)o2)cc1 (stereo not given) | 99* | -2 | -7 | -12 | -1 | -4
COC(=O)c1ccc(S(=O)(=O)N2CCc3ccccc32)cc1 | -22 | 4 | -4 | 3 | 6 | 4
CCN(CC)c1ccc(NC(=O)c2cccnc2)c(C)c1 | 96* | 13 | 1 | -9 | -9 | 7
O=C1CCC(C(=O)Nc2ccccc2N2CCCC2)=NN1 | 85* | nt | nt | 2 | 14 | 4
Cc1cccc(OCc2n[nH]c(=S)n2-c2ccccc2)c1 | 77* | 17 | -2 | 2 | 7 | 3
CCc1nnc(NC(=O)CSc2nnc(Cc3ccccc3)o2)s1 | 1 | 25 | -3 | -10 | 12 | -6
CC(C)(CO)N=Cc1c(O)[nH]c2ccccc12 | 100* | 3 | -8 | 8 | -10 | 7
Cc1nc(-c2cccs2)sc1C(=O)O | -3 | 6 | 5 | -3 | -3 | 7
COc1cc(NCCC(=O)c2cccs2)c(OC)cc1Cl | 100* | 7 | -2 | 0 | -9 | 4
CN(CC(=O)Nc1ccccc1C(F)(F)F)C(=O)CN1C(=O)C2CCCCC2C1=O (stereo not given) | -2 | nt | nt | -8 | 4 | -5
COc1ccccc1-c1nnc(Nc2nc3c(OC)cccc3s2)o1 | -2 | 4 | -1 | 9 | 12 | 10
Cc1occc1C(=O)N1CCCC(CO)(Cc2ccc(F)cc2F)C1 (stereo not given) | -6 | 0 | 1 | -6 | -7 | -7
COc1ccc(NS(=O)(=O)c2cc3c(cc2C)N(C(C)=O)CCO3)cc1OC | 13 | 1 | 7 | 15 | 24 | -6
